Measurements: ChEMBL document CHEMBL4609990, “Design and synthesis of cyanamides as potent and selective N-acylethanolamine acid amidase inhibitors” (Bioorg Med Chem, 2020)

Experiments:
[1] = Half life in artificial gastric fluid by HPLC analysis; type: physicochemical
Outline: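 Compound at 200 μM incubated in artificial gastric juice; reaction quenched with acetonitrile and samples analysed by HPLC to estimate half-life (min).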

[2] = target: T1, N-acylethanolamine-hydrolyzing acid amidase (Homo sapiens, UniProt Q02083); test: Inhibition of activated human NAAA using fluorogenic PAMCA and N-4-methylcoumarin as substrate incubated for 90 mins by fluorescence based assay
T1 sequence (Q02083 whole entry): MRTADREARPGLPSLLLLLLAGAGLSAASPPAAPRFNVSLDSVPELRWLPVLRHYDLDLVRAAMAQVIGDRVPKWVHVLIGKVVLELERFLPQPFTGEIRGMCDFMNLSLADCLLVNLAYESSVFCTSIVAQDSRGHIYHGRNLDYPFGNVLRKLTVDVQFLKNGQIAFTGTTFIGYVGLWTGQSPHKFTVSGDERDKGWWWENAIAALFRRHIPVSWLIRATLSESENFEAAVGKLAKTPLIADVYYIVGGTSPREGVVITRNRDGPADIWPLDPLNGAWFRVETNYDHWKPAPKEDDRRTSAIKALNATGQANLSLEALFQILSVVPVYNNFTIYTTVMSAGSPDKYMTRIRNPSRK
Outline: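 Purified activated hNAAA (final 0.25 µg/mL) in 100 mM citrate-phosphate pH 4.5, 3 mM DTT, 0.1% Triton X-100, 0.05% BSA, 150 mM NaCl; compound in DMSO preincubated 90 min at room temperature. PAMCA added (final 5 µM), reaction at 37 °C for 90 min, fluorescence ex 360/em 460 nm read every 10 min. RFU converted to AMC via AMC standard curve. IC50 from eight concentrations, triplicate.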

[3] = target: T2, N-acylethanolamine-hydrolyzing acid amidase (Homo sapiens) (UniProt Q02083); test: Irreversible inhibition of activated human NAAA assessed as ratio of Kinact/Ki using fluorogenic PAMCA and N-4-methylcoumarin as substrate
T2 sequence (whole entry): T1 sequence (Q02083 whole entry)

[4] = target: T3, Fatty-acid amide hydrolase 1 (Homo sapiens) (UniProt O00519); test: Inhibition of recombinant human FAAH expressed in Escherichia coli at 1 uM using fluorogenic AAMCA as substrate by fluorimetric assay relative to control
T3 sequence (whole entry): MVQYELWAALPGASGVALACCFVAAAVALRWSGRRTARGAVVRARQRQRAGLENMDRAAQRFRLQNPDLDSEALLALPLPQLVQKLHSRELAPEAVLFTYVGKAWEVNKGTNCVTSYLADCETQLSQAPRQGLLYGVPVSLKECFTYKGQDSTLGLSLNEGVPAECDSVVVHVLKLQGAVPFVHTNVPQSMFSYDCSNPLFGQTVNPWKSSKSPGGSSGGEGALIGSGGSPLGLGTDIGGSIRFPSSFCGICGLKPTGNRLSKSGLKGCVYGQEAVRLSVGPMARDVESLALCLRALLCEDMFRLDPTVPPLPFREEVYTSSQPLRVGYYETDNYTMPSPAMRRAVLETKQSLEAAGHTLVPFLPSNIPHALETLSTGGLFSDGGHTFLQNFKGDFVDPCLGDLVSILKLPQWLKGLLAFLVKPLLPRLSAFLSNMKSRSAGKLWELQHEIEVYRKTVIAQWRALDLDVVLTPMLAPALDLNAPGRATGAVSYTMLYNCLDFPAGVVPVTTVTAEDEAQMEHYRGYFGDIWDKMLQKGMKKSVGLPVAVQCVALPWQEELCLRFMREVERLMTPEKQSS
Outline: (§1)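 Human recombinant FAAH expressed in E. coli and purified; fluorometric assay with arachidonoyl 7-amino-4-methylcoumarin amide (AAMCA) as substrate; IC50 by curve fitting, or percent inhibition at 1 µM.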

[5] = target: T4, Monoglyceride lipase (Homo sapiens) (UniProt Q99685); test: Inhibition of recombinant human hexaHis-tagged MGL expressed in Escherichia coli BL21 (DE3) at 1 uM using fluorogenic AHMMCE as substrate preincubated for 1 hr followed by substrate addition by fluorimetric assay relative to control
T4 sequence (whole entry): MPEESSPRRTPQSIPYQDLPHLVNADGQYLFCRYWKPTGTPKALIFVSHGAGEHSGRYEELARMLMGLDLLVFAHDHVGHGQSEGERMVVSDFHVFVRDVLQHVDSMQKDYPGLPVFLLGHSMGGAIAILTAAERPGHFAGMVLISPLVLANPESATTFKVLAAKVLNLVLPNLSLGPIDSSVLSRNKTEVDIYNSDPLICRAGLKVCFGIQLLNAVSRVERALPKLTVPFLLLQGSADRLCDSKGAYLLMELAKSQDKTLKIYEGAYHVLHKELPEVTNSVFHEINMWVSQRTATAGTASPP
Outline: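 Human recombinant MGL expressed in E. coli and purified; fluorometric assay using arachidonoyl 7-hydroxy-6-methoxy-4-methylcoumarin ester (AHMMCE) as substrate; IC50 by curve fitting, or percent inhibition at 1 µM.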

[6] = Half life in human liver microsomes at 1 uM in presence of NADPH by LC-MS/MS
[7] = Half life in rat liver microsomes at 1 uM in presence of NADPH by LC-MS/MS
[8] = Half life in human plasma by HPLC analysis
[9] = Half life in rat plasma by HPLC analysis
Homo sapiens [10] = organism: Homo sapiens; test: Selectivity index, ratio of IC50 for full length human ABHD6 using AHMMCE as substrate preincubated for 1 hr followed by substrate addition by fluorimetric assay to IC50 human NAAA using fluorogenic PAMCA and N-4-methylcoumarin as substrate incubated for 90 mins by fluorescence based assay
Homo sapiens [11] = organism: Homo sapiens; test: Selectivity index, ratio of IC50 for human hexaHis-tagged MGL expressed in Escherichia coli BL21 (DE3) using fluorogenic AHMMCE as substrate preincubated for 1 hr followed by substrate addition by fluorimetric assay to IC50 human NAAA using fluorogenic PAMCA and N-4-methylcoumarin as substrate incubated for 90 mins by fluorescence based assay
Homo sapiens [12] = organism: Homo sapiens; test: Selectivity index, ratio of IC50 for human Cathepsin K using […] as substrate preincubated with enzyme for 90 mins followed by substrate addition by fluorimetry analysis to IC50 human NAAA using fluorogenic PAMCA and N-4-methylcoumarin as substrate incubated for 90 mins by fluorescence based assay
[13] = target: T5, Fatty-acid amide hydrolase 1 (Homo sapiens, UniProt O00519); test: Inhibition of recombinant human FAAH expressed in Escherichia coli using fluorogenic AAMCA as substrate by fluorimetric assay; outline: as §1
T5 sequence (O00519 whole entry): T3 sequence (whole entry)

Row | SMILES | IC50 [2] | Ratio [3] | other results
1 | COc1cccc(-c2ccc(COC3CN(C#N)C3)c(F)c2)c1 | 0.47 nM |  | half-life [1]: 271 min
2 | N#CN1CC(OCc2ccc(Oc3ccccc3)cc2)C1 | 1.1 nM | 1.33 ×10⁶ /M/s | 
3 | COc1cccc(-c2ccc(COC3CN(C#N)C3)c(C(F)(F)F)c2)c1 | 0.85 nM | 1.4 ×10⁶ /M/s | 
4 | COc1cccc(-c2ccc(COC3CN(C#N)C3)c(OC)c2)c1 | 2.8 nM |  | 
5 | N#CN1CC(OCc2ccc(-c3ccccc3)cc2)C1 | 2.8 nM | 3.03 ×10⁶ /M/s | 
6 | N#CN1CC(OCc2ccc(-c3ccc(F)cc3)cc2)C1 | 0.68 nM | 2.09 ×10⁶ /M/s | 
7 | N#CN1CC(OCc2ccc(-c3ccc4c(c3)OCO4)cc2)(c2ccccc2)C1 | 9.2 nM |  | inhibition [4]: 99%; inhibition [5]: 59%
8 | Cn1nccc1-c1ccc(C(OC2CN(C#N)C2)c2ccccc2)cc1 (stereo not given) | 74.7 nM |  | 
9 | N#CN1CC(OCc2ccc(-c3cccnc3)cc2)C1 | 12 nM |  | 
10 | COc1cccc(-c2ccc(COC3CN(C#N)C3)cc2)c1 | 0.89 nM | 3.05 ×10⁶ /M/s | half-life at 1 µM ([6]; microsomes): 11.2 min; half-life at 1 µM ([7]; microsomes): 10 min; half-life [8]: 204 min; half-life [1]: 450 min; half-life [9]: 189 min
11 | Cc1ccc(-c2ccc(COC3CN(C#N)C3)cc2)cc1 | 0.46 nM | 2.24 ×10⁶ /M/s | 
12 | COc1cccc(-c2ccc(COC3CN(C#N)C3)cc2)c1OC | 0.88 nM | 8.4 ×10⁶ /M/s | 
13 | COc1cccc(-c2ccc(S(=O)(=O)N3CCC34CN(C#N)C4)cc2)c1 | 2.8 nM |  | Ratio IC50 (Homo sapiens [10]): > 100; Ratio IC50 (Homo sapiens [11]): > 100; Ratio IC50 (Homo sapiens [12]): > 100; half-life [8]: 180 min; IC50 [13]: 10.2 nM; inhibition [5]: 14%
14 | COc1cccc(-c2ccc(COC3(c4ccccc4)CN(C#N)C3)cc2)c1 | 9.1 nM |  | half-life at 1 µM ([6]; microsomes): 15.3 min; half-life at 1 µM ([7]; microsomes): 14.5 min; IC50 [13]: 61 nM; inhibition [5]: 19.5%
15 | N#Cc1ccc(-c2cc(Oc3ccccc3)ccc2COC2CN(C#N)C2)cc1 | 2.5 nM |  | 
16 | COc1ncccc1-c1ccc(COC2CN(C#N)C2)cc1 | 5.8 nM |  | 
17 | N#CN1CC[C@@H](OCc2ccc(-c3ccccc3)cc2)C1 | 26.4 nM |  | 
18 | N#CN1CC(OCc2ccc(-c3ccc(C(F)(F)F)cc3)cc2)C1 | 1.6 nM | 2.74 ×10⁶ /M/s | half-life at 1 µM ([6]; liver microsomes): 6.8 min; half-life at 1 µM ([7]; liver microsomes): 8.9 min
19 | CN(Cc1ccc(-c2ccccc2)cc1)C1CN(C#N)C1 | 20.8 nM |  | half-life at 1 µM ([6]; liver microsomes): 11.3 min
20 | N#Cc1ccccc1-c1cc(Oc2ccccc2)ccc1COC1CN(C#N)C1 | 6.6 nM |  | 
21 | COc1ccncc1-c1ccc(COC2CN(C#N)C2)cc1 | 40 nM |  | 
